For test [1], the target named is Collagenase type V from Clostridium histolyticum. Briefly: Collagenase inhibition assay. Format: biochemical. The settings on record: for IC50: incubation 37°C 10 min, reaction monitored 30 min; for inhibition rate: initial concentration 50 μg/mL. A digest of the protocol: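 Clostridium histolyticum collagenase (100 μg/mL initial) in 10 mM Tris-HCl pH 7.3 preincubated 10 min with test compound (1% DMSO final). MCA-Pro-Leu-Ala-Nva-DNP-Dap-Ala-Arg-NH2 (55.55 μg/mL initial) then added. Fluorescence ex 320/em 400 nm read at endpoint, or every 5 min over 30 min for AUC. Serial dilutions in triplicate, blank per concentration, % inhibition versus buffer control. Km by Lineweaver-Burk, substrate 4.17–166.67 μg/mL initial.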

The target of another test is collagenase. The following applies: cited from earlier work.

Values after ≈ are worked out from the molar mass of the structure shown. Where two headings read alike, the source gives them in different places.

As to `COC1=C(NCC(=O)O)CC(O)(CO)CC1=N[C@H](C(=O)O)[C@@H](C)O` (stereo partly shown) [porphyra], the IC50 in test [1] (final concentration) is 37.73 µg/mL; in test [1] (mean ± SD (n=3)) it was 106 ± 2.3 µM.

Regarding `COC1=C(NCC(=O)O)CC(O)(CO)CC1=N` (stereo not shown) [palythine], the 50% inhibitory concentration (IC50) in test [1] (final concentration) turned out to be 38.82 µg/mL; in test [1] (mean ± SD (n=3)), 159 ± 3.2 µM.

`COC1=C(NCC(=O)O)C[C@@](O)(CO)C/C1=N\[C@@H](CO)C(=O)O` [shinorine]: the half-maximal inhibitory concentration (IC50) in test [1] (final concentration) came to 34.42 µg/mL; in test [1] (mean ± SD (n=3)) it was 104 ± 3.7 µM.

Take `CC(C)C[C@H](NP(=O)(O)O[C@@H]1O[C@@H](C)[C@H](O)[C@@H](O)[C@H]1O)C(=O)N[C@@H](Cc1c[nH]c2ccccc12)C(=O)O` [phosphoramidon]: the “IC50, kinetic reading mode (AUC)” value in test [1] (AUC 0-30 min, n=3) is listed as 11.95 μg/mL ± 1.28. In test [1] (endpoint reading at 30 min, n=3), the “IC50, endpoint reading mode” value is given as 11.07 μg/mL ± 0.95. The compound also displayed an IC50 in test [1] (mean ± SD (n=3)) of 18.8 ± 1.6 µM. The inhibition rate in test [1] (reaction temperature 30°C) was determined as 53.4%; in test [1] (reaction temperature 37°C), 53.4%; in test [1] (room temperature (RT)) it was 49.1%.

For the compound `O=C(O[C@@H]1Cc2c(O)cc(O)cc2O[C@@H]1c1cc(O)c(O)c(O)c1)c1cc(O)c(O)c(O)c1` [epigallocatechingallate], the half-maximal inhibitory concentration (IC50) on collagenase (ref [15]) was 114 µg/mL (≈ 249 µM).

As to “MCA-Pro-Leu-Ala-Nva-DNP-Dap-Ala-Arg-NH2 [MMP-2 fluorogenic substrate]”, the “maximum velocity (Vmax)” value in test [1] (Lineweaver Burk plot, enzyme 100 μg/mL (initial)) worked out at 212.76 µmol/min. Besides, the Michaelis constant (Km) in test [1] (read-out: Km (final), Lineweaver Burk plot, final concentration) is 12.9 µM; in test [1] (read-out: Michaelis Menten constant (Km), Lineweaver Burk plot, enzyme 100 μg/mL (initial), initial substrate concentration), 51.7 µM.

On to `c1cnc2c(c1)ccc1cccnc12` [1,10-phenanthroline], for which the results for the half-inhibitory concentration (IC50) in test [1] (final concentration) and in test [1] (mean ± SD (n=3)) were 42.86 µg/mL and 238 ± 3.4 µM, respectively. For the same compound, at collagenase (ref [16]), the “IC50 described in literature” value is 70.4 µg/mL (≈ 391 µM).

As a reminder, the IC50 is the midpoint of a concentration-inhibition curve. Usually Km stands for the concentration of substrate that gives half-maximal velocity.

The values are drawn from paper PMC4515944 (Planta medica, 2015).
